# Bioassay records deposited in PubChem BioAssay by several laboratories.
# Hits are enriched below; roughly 5.7% of the tested compounds scored in any of these assays.
# Beta cell apopt: beta cell apoptosis inhibition; 0.8% of 300,000 active; INS-1E cytokine-induced death, ATP luminescence, 48 h; percent of positive-control rescue, neutral wells zero; protection from apoptosis, % (concentration not given with the values);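 active = Every replicate reaches about 75%, or at least half do and their mean reaches it too, limit read from the data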;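 note: 0% = cytokine-treated negative control wells and 100% = positive control rescue; higher means more ATP so stronger rescue from cytokine killing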
# Calb FLC: C. albicans growth modulation with fluconazole. C. albicans CaCi-2 (fluconazole-resistant clinical isolate) + fluconazole, Alamar Blue growth, 48 h. growth inhibition, % (test concentration not listed). 0.57% of 300,000 active;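 active = growth inhibition above about 58% in most replicates, limit read from the data, passing the limit was not always enough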;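 note: all wells also contain fluconazole at 8 µg/ml as a sub-toxic cotreatment; 0% = median of DMSO wells and 100% = median of geldanamycin control wells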
# SKKanGAS inh: blocks kanamycin growth of S. pyogenes SKKanGAS strain | BacTiter-Glo, 6 h | inhibition, % at 7.5 µM | 1.3% of 300,000 active;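 active = mean replicate score, as percent of positive control median, at least 50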;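 note: strain carries kanamycin resistance gene driven by streptokinase promoter and grows in 40 µg/ml kanamycin; loss of luminescence reflects streptokinase promoter inhibition or plain growth inhibition; 0% = median of DMSO wells and 100% = positive control at its reference dose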
# T cruzi inh: T. cruzi replication inhibition | 1.4% of 300,000 active | inhibition, % (concentration not given with the values) | T. cruzi beta-gal in NIH3T3, luminescence, 90 h;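 active = mean inhibition across valid replicates above about 55%, limit read from the data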;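 note: signal also drops with host cell toxicity which is not excluded here; 0% = plate median of DMSO wells and 100% = zero luminescence signal; higher percent means less beta-gal luminescence so fewer parasites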
#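 assay system = mouse NIH/3T3 fibroblasts infected with β-gal-expressing T. cruzi Tulahuen C4 | input = 5,000 NIH/3T3 host cells per well | buffer or medium = DMEM plus 2% FBS | timing = 3 h host attachment, then at least 90 h co-culture | measured by = GalScreen luminescence, 60 min | evaluation = luminescence reflecting intracellular parasite burden, expressed as percent inhibition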
# Mdm2-MdmX inh: disrupts the human Mdm2-MdmX interaction; O15151+Q00987; SaOS-2 split-luciferase Mdm2/MdmX complementation, luminescence; inhibition, % at 8 µM; 3% of 330,000 active; AID 485346;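 active = inhibition of at least 50% at 8 µM in the primary screen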
# Target sequence (O15151 whole entry, looked up): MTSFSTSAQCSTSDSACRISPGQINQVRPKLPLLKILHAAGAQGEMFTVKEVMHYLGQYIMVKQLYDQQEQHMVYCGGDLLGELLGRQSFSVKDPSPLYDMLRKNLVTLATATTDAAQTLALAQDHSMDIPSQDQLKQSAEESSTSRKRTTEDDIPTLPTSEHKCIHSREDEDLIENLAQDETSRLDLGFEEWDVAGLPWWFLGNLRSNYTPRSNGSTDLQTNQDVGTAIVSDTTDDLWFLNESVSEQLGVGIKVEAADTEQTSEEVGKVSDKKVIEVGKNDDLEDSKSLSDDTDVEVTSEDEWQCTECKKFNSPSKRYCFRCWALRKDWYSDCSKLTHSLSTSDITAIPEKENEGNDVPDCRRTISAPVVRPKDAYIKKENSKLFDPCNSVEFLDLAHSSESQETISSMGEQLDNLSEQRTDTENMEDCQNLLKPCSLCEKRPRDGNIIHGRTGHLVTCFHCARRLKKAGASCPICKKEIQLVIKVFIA
# Target sequence (Q00987 whole entry, looked up): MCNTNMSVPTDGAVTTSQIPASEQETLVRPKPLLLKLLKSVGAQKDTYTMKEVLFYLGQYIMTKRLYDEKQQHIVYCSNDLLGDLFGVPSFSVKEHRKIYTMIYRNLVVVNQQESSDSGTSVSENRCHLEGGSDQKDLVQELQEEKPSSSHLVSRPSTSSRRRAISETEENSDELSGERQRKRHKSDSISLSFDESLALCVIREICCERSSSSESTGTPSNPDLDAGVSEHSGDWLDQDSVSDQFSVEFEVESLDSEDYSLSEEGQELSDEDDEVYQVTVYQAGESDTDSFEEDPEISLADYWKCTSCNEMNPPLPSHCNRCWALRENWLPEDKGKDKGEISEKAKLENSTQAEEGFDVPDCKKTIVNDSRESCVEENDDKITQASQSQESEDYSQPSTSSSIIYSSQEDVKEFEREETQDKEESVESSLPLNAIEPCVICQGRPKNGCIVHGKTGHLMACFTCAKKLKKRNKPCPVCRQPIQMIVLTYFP
# CSC inhib: blocks cancer stem cells | 1.1% of 300,000 active | cancer stem cell-like cells viability, luminescence | AID 2717 | inhibition, % at 7.5 µM; in the data active = inhibition above about 75%; tested in HMLE shEcad cells
# Mdm2-MdmX conf: confirmation of human Mdm2/MdmX interaction inhibitors; inhibition, % at 8 µM; shares compounds with Mdm2-MdmX inh; Mdm2-MdmX binding, luminescent assay; 55% of 10,000 active; AID 489028; in the data active = inhibition above about 40%
# Full FLuc ctr: full-length luciferase inhibition in Mdm2/MdmX counter-screen. shares compounds with Mdm2-MdmX inh. SaOS-2 full-length luciferase counterscreen, luminescence. inhibition, % at 8 µM. 77% of 6,200 active. AID 504607;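 active = mean inhibition at 8 µM reaching about 37%, which flags the compound as non-specific, limit read from the data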;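 note: p53-null SaOS-2 cells with luciferase driven by a doxycycline-inducible promoter; compound on cells about two nights before reading with doxycycline added after day one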
# * marks the source's active call; other numbers are inactive results; x = no result given.
SMILES,Beta cell apopt,Calb FLC,SKKanGAS inh,T cruzi inh,Mdm2-MdmX inh,CSC inhib,Mdm2-MdmX conf,others
CCNc1nc(NC(C)(C)C)nc(N2CCCC2)n1,28,1,10,35,25,x,x,
O=C(COC(=O)c1cnccn1)Nc1ncc(C(F)(F)F)cc1Cl,-4,x,x,x,25,5,x,
CN(C)CCCN(C(=O)c1ccc(S(=O)(=O)N2CCCCCC2)cc1)c1nc2c(F)cccc2s1,-7,-1,-2,33,18,-3,x,
Cc1ccc(Cc2cnc(NC(=O)/C(C#N)=C/c3ccc(-c4ccc([N+](=O)[O-])cc4)o3)s2)cc1,2,-6,-2,-20,58*,2,5,
COC(=O)/C(=C\Nc1ccc(Cl)cc1Cl)NC(=O)c1ccc(OC)cc1,29,10,4,26,52*,71,43*,Full FLuc ctr=70*
C=CCNc1nc(-c2ccccn2)nnc1-c1ccccc1,4,-88,6,69*,55*,-13,60*,Full FLuc ctr=41*
Cc1ccc(C(=O)O/N=C(\N)Cc2ccc([N+](=O)[O-])cc2)c(Cl)c1,-4,4,-8,17,90*,-1,60*,Full FLuc ctr=43*
Cc1cc(NC(=O)CSc2nc(-c3ccco3)cc(C(F)(F)F)n2)n(-c2ccccc2)n1,6,-9,-3,-19,54*,52,56*,Full FLuc ctr=54*
COc1cc(/C=C/C(=O)NC(C)(C)C)ccc1OCc1ccccc1,x,-7,-2,-13,32,18,x,
O=C(NCCCN1CCOCC1)C1CCN(S(=O)(=O)c2ccccc2)CC1,-1,2,-4,-4,19,-1,x,
N#Cc1ccc(CN2CCN(C(=O)CNS(=O)(=O)c3ccc4c(c3)OCCCO4)CC2)cc1,-1,x,x,x,9,-2,x,
CC(NC(=O)CSc1cccc(C(F)(F)F)c1)c1ccccc1 (configuration not stated),-10,10,7,-8,-37,-15,x,
C[n+]1cn(CC(O)COCc2ccccc2)c2ccccc21 (configuration not stated),-1,19,-4,-14,18,-17,x,
CC(=O)c1c(C)[nH]c(C(=O)CSc2ncnc3sc(-c4ccccc4)cc23)c1C,x,5,5,-38,51*,-17,6,
CCC1(C)Cc2ccccc2-c2c1c(=O)n(-c1ccc(C)cc1)c1nnnn21 (configuration not stated),2,1,-1,21,-15,26,x,
COc1cc2c(cc1NC(=O)COc1ccc3ccccc3c1)oc1ccccc12,0,-7,-2,10,62*,12,24,
CCCOc1ccc(C(=O)NNC(=S)NC(=O)c2cc(-c3ccccc3)nc3ccccc23)cc1,-3,-1,14,-5,26,22,x,
COc1ccc(OC)c(CNC(=O)C2CCC(=O)N(CCCN3CCCC3=O)C2)c1 (configuration not stated),-5,6,-2,6,14,-15,x,
Cc1ccsc1-c1nc(C(N)=O)c2[nH]c(=O)n(-c3ccc(Cl)cc3)c2n1,0,7,-3,-3,97*,1,12,
COC(=O)c1cc(-c2ccc(Br)cc2)c2c(=O)n(C)c(=O)n(C)c2n1,2,-3,52*,-12,72*,9,4,
CCOc1ccccc1C1c2cc3c(cc2OC(C)(N2CCCC2)C1C)OCO3 (configuration not stated),-8,-2,-3,-3,7,4,x,
O=C(O)C1CCCCN1C(=O)c1ccc(S(=O)(=O)N2CCCC2)cc1 (configuration not stated),x,x,x,x,26,x,x,
Cn1cccc1C1CCCN1CC(=O)Nc1ccc(C(N)=O)cc1 (configuration not stated),-3,x,x,x,1,-2,x,
COc1ccc([C@@H]2[C@@H]3C(=O)N(C(C)(C)C)C(=O)[C@@H]3[C@]3(Cc4ccc(Cl)cc4)C(=O)N(c4ccc(Br)cc4)C(=O)N23)cc1,7,25,7,29,74*,7,91*,Full FLuc ctr=27
